# Bioassay records deposited in PubChem by Johns Hopkins Ion Channel Center.
# KCNQ1 inh = inhibitors of human KCNQ1 potassium channel | P51787 | CHO-K1 KCNQ1, FluxOR thallium flux fluorescence; hits give high values | AID 2642 | B-score at 10 µM | hit rate 1.3% among 310,000;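 active means compounds whose thallium flux B-score, printed positive for inhibition, exceeds three library SD while starting fluorescence stays within three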;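 further: channel opened by potassium depolarization with thallium stimulus after 20 min compound exposure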
# KCNQ1 pot = human KCNQ1 channel potentiation or activation | P51787 | CHO-K1 KCNQ1, thallium flux FluxOR fluorescence; hits give high values | B-score at 10 µM | hit rate 0.35% among 310,000;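 active means fluorescence ratio B-score, a plate-corrected score, at least three library SD, with initial intensity B-score within 5 SD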
#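 Assay system: stable KCNQ1 CHO-K1 line; medium: assay buffer, equal DMSO in all wells; timing: 90 min dye loading and 20 min compound exposure, both at room temperature; technique: kinetic FluxOR thallium fluorescence, 10-s 1-Hz baseline, 110-s post-stimulus read; read-out basis: B score of baseline-normalized fluorescence ratio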
# hERG rescue = compounds protecting human hERG from proarrhythmic drug block. activation (rescue from dofetilide block), less the hit threshold, % at 10 µM. Q12809. hit rate 0.51% among 310,000. CHO-hERG, FluxOR thallium flux, dofetilide IC70 present;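 active means activation above the mean of controls blocked by dofetilide plus 5 SD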;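 further: thallium influx through hERG after potassium depolarization seen as dye fluorescence rise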
# KCNK9 block = inhibitors of human KCNK9 two-pore domain potassium channel. Q9NPC2. hit rate 1.2% among 310,000. B-score at 10 µM. HEK293 KCNK9, FluxOR thallium flux fluorescence; hits give low values;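 active means ratio B-score over 3 SD below the library mean, with starting fluorescence within 5 SD of its mean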;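 further: negative B-score means less thallium flux so channel inhibition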
# Kir21 block = Kir2.1 (mouse) channel inhibition; HEK293-Kir2.1, FluxOR thallium flux fluorescence; hits give low values; B-score at 10 µM; hit rate 0.85% among 310,000; AID 1672;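 active means fluorescence ratio B-score at or below minus 3 SD of library scores, with starting-brightness B-score within 2 SD, cut at about -4.2 in these data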;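 further: channel flux triggered by added potassium and thallium sulfate stimulus; B-score of peak minus minimum fluorescence over baseline after thallium stimulus; more negative B-score means stronger Kir2.1 block with less thallium influx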
# Target sequence (P35561 whole entry, looked up): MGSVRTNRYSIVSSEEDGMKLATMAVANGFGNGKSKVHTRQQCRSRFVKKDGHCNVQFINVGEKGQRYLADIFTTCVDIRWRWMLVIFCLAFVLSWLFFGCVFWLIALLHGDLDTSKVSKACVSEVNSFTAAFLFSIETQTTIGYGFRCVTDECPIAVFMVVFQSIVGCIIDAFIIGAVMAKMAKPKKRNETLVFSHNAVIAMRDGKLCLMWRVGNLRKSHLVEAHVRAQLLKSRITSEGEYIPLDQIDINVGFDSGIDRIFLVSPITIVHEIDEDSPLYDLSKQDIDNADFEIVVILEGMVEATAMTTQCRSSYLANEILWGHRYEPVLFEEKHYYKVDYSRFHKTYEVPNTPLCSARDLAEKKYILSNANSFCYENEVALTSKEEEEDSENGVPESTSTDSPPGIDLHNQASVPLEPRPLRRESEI
# KCNK3 block = human KCNK3 channel inhibition, primary screen | AID 602410 | B-score at 10 µM | O14649 | CHO-KCNK3 thallium flux, FluxOR fluorescence; hits give low values | hit rate 0.84% among 340,000;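 active means B-score under library mean minus 4 SD, starting fluorescence ratio at most library mean plus 5 SD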;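 further: more negative B-score means stronger inhibition of thallium flux through KCNK3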
# The depositor's hits bear a star; i = inactive; x = no result given; ! = a repeat was not active. Shown are actives, neighbours in structure and some others; about 3.8% of the full set was active somewhere.
SMILES,KCNQ1 inh,KCNQ1 pot,hERG rescue,KCNK9 block,Kir21 block,KCNK3 block
Cc1ccccc1NC(=O)CSc1nc2c(c(=O)n(C)c(=O)n2C)n1C,i,i,-2,i,1.8,i
CCCCNC(=S)Nc1ccccc1Cc1ccccc1,i,i,-11,i,-4.7*,i
CC1CN(C(=O)c2cccc(S(=O)(=O)N3CCN(c4ccccc4)CC3)c2)CC(C)O1 (configuration not stated),x,x,x,x,x,i
COc1ccc(C=NNc2ccc([N+](=O)[O-])cn2)cc1,x,x,x,x,x,i
O=C1CCC(C(=O)N2CCCC2)CN1Cc1cccc(C(F)(F)F)c1 (configuration not stated),i,i,-8,i,2.7,i
Fc1ccc(/C=N/N2CCN(Cc3ccccc3)CC2)cc1,i,i,-12,i,0.02,i
Cc1ccc(S(=O)(=O)N(C)CC(O)Cn2c3ccccc3c3ccccc32)cc1 (configuration not stated),i,i,1,i,-1.7,i
CN(C)c1ccc(C=c2c3ccccc3n3c2cc(-c2ccc(Cl)cc2)[n+]3C)cc1,x,x,x,x,x,-12*
Cc1cc(C)c(OCCCNCc2ccccc2)c(Br)c1,i,i,-14,i,-16*,i
CCN(CC)c1ccc(/C=C/c2ccc3ccc(OC)cc3[n+]2CC)cc1,i,i,-41,-7.1*,-16*,-13*
COc1ccc(C(CC(=O)O)c2ccc3c(c2)OCO3)cc1 (configuration not stated),i,i,-3,i,-0.42,i
COc1cccc(N2C(=O)Nc3ccc(Br)cc3C2(O)C(=O)NCCN(C)C)c1 (configuration not stated),i,i,-4,i,0.88,i
O=C(NCCc1ccccc1Cl)c1cc(COc2ccc(F)cc2F)on1,i,i,-4,i,-1,i
O=C(NCc1ccccc1)C1COc2ccccc2O1 (configuration not stated),i,i,-7,i,0.19,i
COC1OC2COC(c3ccccc3)OC2C(O)C1NC(C)=O (configuration not stated),x,x,x,x,x,i
C=CCNc1nc(Nc2ccc([N+](=O)[O-])cc2)nc(N2CCCC2)n1,8*,i,-20,i,0.18,i
Nc1nc2c(s1)CCc1c-2cnn1-c1ccccc1,i,i,2,i,-4.5*,i
CC1(C)CC2CC(C)(CN2C(=S)NC(=O)c2ccccc2Cl)C1 (configuration not stated),i,27*,39*,i,0.29,i
Cc1ccc(C(C)C)c(OCC(=O)OCC(=O)NC2CC2)c1,x,x,x,x,x,i
Cc1cc(N2CCOCC2)nc(NCc2ccccc2)n1,i,i,-10,i,0,i
COc1ccc(C)cc1NC(=O)C(OC(=O)CNC(=O)c1cc(C)cc(C)c1)c1ccccc1 (configuration not stated),i,i,-5,-8*,-0.1,i
CC(=O)N[C@H]1[C@H](OC2CCCCC2)O[C@H](COC(C)=O)[C@@H](OC(C)=O)[C@@H]1OC(C)=O,i,8*,-2,i,0.17,i
O=[N+]([O-])c1ccccc1CCc1ccccc1[N+](=O)[O-],x,x,x,x,x,i
CCNC(=O)NC(=O)C(C)OC(=O)C(C)(C)Oc1ccc(Cl)cc1 (configuration not stated),i,i,1,i,-5.3*,i
O=C1/C(=C/c2cccc(F)c2)Oc2cc(O)ccc21,14*,i,-8,i,-5.2,i
SMILES,KCNQ1 inh,KCNQ1 pot,hERG rescue,KCNK9 block,Kir21 block,KCNK3 block
O=C(Cn1c(=O)c2c(ncn2Cc2ccccc2)n(Cc2ccccc2)c1=O)N1CCc2ccccc21,i,7*,-9,i,1.4,i
CCOC(=O)c1ccc(-c2c(-c3ccc4c(c3)OCO4)noc2-c2ccsc2)cc1F,i,i,-13,i,-0.59,i
C=CCN(CC=C)C(=S)NC(=O)c1ccc(C)c(Br)c1,i,56*,87*,i,-0.03,i
Cc1cccc(NC(=O)C(C)OC(=O)c2ccccc2NS(=O)(=O)c2cc(C)c(C)c([N+](=O)[O-])c2)c1 (configuration not stated),9*,i,-13,i,-0.79,i
O=c1c2ccccc2c(C=NCCCN2CCOCC2)c(O)n1Cc1ccccc1,i,i,-11,i,-5.8*,i
Cc1nc(SCC(=O)NC(=O)NCc2ccco2)nc(C)c1C,i,i,6.7*,i,1.4,i
COc1ccc(S(=O)(=O)N2CCN(c3ccc(C)cc3C)CC2)cc1OC,i,i,-8,i,-0.78,i
N=C1/C(=C/c2coc3ccccc3c2=O)C(=O)N=C2SC(c3ccco3)=NN12,7*,i,-26,i,-12,i
O=C(Cc1cccs1)NC(c1ccccc1)c1ccccc1,i,i,-9,i,-0.07,i
CCOC(=O)c1c(-c2ccccc2)csc1NC(=S)NC,i,38*,8.9*,i,-0.92,i
Cc1cc2cc(C)c(SCC(=O)NCc3ccco3)nc2cc1C,i,i,-5,i,-1.9,i
Cc1ccc(NC(=O)Nc2ccccc2F)cc1S(=O)(=O)N1CCOCC1,x,x,x,x,x,-10*
C=CCOC(=O)C1=C[C@H](c2csc3ccccc23)C[C@H](OCc2ccc(CO)cc2)O1,6*,i,-20,i,-1.3,i
CCCCC(C(=O)NC1CCCC1)N(C(=O)c1snc(C(N)=O)c1N)c1ccc(OCC)cc1 (configuration not stated),i,i,-7,i,1.1,i
Cc1cc(C)c(C)c(OCCOCCNCc2ccccc2)c1,i,i,-6,i,-9.1*,i
CCC(C)(C)c1ccc(OCCCC[n+]2ccc(C)cc2)c(C(C)(C)CC)c1,7*,i,-25,-7.7*,-4.9*,x
O=C1NC[C@H](Cc2ccccc2)N(C[C@H]2CCCN2C[C@H](Cc2ccccc2)N2C[C@H](Cc3ccccc3)N(CC3CCCCCC3)C(=O)C2=O)C1=O,x,x,x,x,x,-9*
CCOc1ccccc1N1CC(C(=O)Nc2cc(Cl)ccc2C)CC1=O (configuration not stated),i,i,-4,i,1,i
COC(=O)C1=C(C(=O)OC)[C@@H]2N(Cc3ccccc3)c3ccccc3[C@@]23C[C@@H](C(=O)OC)N(C(=O)c2cccs2)C3=N1,i,i,-2,-7.9*,0.48,i
